# Laboratory results as given in ChEMBL document CHEMBL1129494, “Structure-based design of lipophilic quinazoline inhibitors of thymidylate synthase” (J Med Chem, 1996).
# Tests used:
# L1210 [1] = assay: Inhibition of murine L1210 cell line tissue culture growth; format: functional, cell-based; details: Mus musculus
# How it was run: (§1)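 Murine L1210 leukemia cells seeded at 1000 cells/well in RPMI-1640 containing 5% fetal calf serum and 0.5% DMSO, exposed to nine 2-fold serial dilutions for 3 days. Growth was read by MTT (4 h), with formazan dissolved in DMSO and measured spectrophotometrically. IC50 comes from semilog concentration plots of the mean of four assessments per dilution versus control growth.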
# CCRF-CEM [2] = assay: (§2) Inhibition of CCRF-CEM (human leukemia) cell growth in vitro.; format: functional, cell-based
# How it was run: (§3)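 MTT colorimetric growth assay (modified Mosmann) in CCRF-CEM human leukemia cells seeded at 10 000 cells/well in RPMI-1640 with 5% fetal calf serum and 0.5% DMSO. Nine 2-fold serial dilutions of compound, 5 day incubation, then 4 h MTT and formazan dissolved in DMSO for spectrophotometric reading. IC50 taken from semilog plots of the mean of four growth assessments per dilution relative to control cultures.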
# L1210 [3] = assay: Inhibition of L1210 (murine leukemia) cell growth in vitro.; format: functional, Mus musculus; set-up: concentration or dose not given beside the values; how it was run: as §1
# GC3/MTK- [4] = assay: (§4) Inhibitory activity of compound against growth of thymidine kinase-deficient human adenocarcinoma cell line (GC3/M TK-) in tissue culture; format: functional
# How it was run: (§5)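 MTT colorimetric growth assay in the thymidine kinase-deficient human adenocarcinoma line. Seeded at 10 000 cells/well in RPMI-1640 with 10% fetal calf serum and 0.5% DMSO. Nine 2-fold serial dilutions of compound, 5 day incubation, then 4 h MTT. Formazan dissolved in DMSO and read spectrophotometrically. IC50 taken from semilog plots of the mean of four growth assessments per dilution, relative to control cultures.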
# GC3/MTK- [5] = assay: Inhibition of GC3/M TK- (human adenocarcinoma) cell growth in vitro.; format: functional, cell-based
# How it was run: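 Thymidine kinase-deficient human adenocarcinoma GC3/M TK- cells seeded at 10 000 cells/well in RPMI-1640 with 10% fetal calf serum and 0.5% DMSO. Compound given as nine 2-fold serial dilutions over a 5 day incubation, then 4 h MTT and spectrophotometric formazan read after DMSO dissolution. IC50 from semilog plots of the mean of four growth assessments relative to control cultures.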
# CCRF-CEM [6] = assay: Inhibitory activity of compound against growth of human leukemias (CCRF-CEM) cell lne in tissue culture; format: functional; how it was run: as §3
# [7] = biological target: Thymidylate synthase (Homo sapiens) (UniProt P04818)
# Chain of Thymidylate synthase (Homo sapiens) (P04818 2-313 limits assumed): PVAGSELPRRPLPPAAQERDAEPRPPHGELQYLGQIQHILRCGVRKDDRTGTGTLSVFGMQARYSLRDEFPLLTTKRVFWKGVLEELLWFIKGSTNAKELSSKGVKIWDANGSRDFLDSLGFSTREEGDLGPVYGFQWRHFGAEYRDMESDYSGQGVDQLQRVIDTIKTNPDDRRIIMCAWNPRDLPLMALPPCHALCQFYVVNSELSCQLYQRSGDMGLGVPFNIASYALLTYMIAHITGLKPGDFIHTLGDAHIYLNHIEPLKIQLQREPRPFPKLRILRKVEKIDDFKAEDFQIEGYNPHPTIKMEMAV
# [8] = biological target: Thymidylate synthase (Escherichia coli) (UniProt C3SWJ7)
# Chain of Thymidylate synthase (Escherichia coli) (C3SWJ7 1-264): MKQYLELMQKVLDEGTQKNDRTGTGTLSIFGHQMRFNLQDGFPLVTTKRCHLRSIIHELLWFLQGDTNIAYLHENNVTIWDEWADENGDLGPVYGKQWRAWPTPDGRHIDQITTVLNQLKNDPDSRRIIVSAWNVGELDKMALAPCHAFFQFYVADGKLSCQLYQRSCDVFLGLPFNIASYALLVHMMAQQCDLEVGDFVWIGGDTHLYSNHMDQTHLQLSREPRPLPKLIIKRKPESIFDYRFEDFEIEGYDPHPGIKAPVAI
# [9] = biological target: Thymidylate synthase (Homo sapiens) (UniProt P04818); remark: listed apart in the source
# [10] = biological target: Thymidylate synthase (Escherichia coli) (UniProt C3SWJ7); remark: listed apart in the source
# GC3/MTK- [11] = assay: Activity for growth inhibition in tissue culture of thymidine kinase-deficient human adenocarcinoma cell line (GC3/M TK-)value in parenthesis indicates % inhibition; format: functional, cell-based
# GC3/MTK- [12] = assay: as §4; format: functional; set-up: concentration or dose not given beside the values; how it was run: as §5
# CCRF-CEM [13] = assay: as §2; format: functional; set-up: concentration or dose not given beside the values; how it was run: as §3
# CCRF-CEM [14] = assay: Activity for growth inhibition in tissue culture of human leukemias (CCRF-CEM). value in parenthesis indicates % inhibition; format: functional, cell-based
# CCRF-CEM [15] = assay: Activity for growth inhibition in tissue culture of human leukemias (CCRF-CEM); format: functional, cell-based; how it was run: as §3
IC50 (L1210 [1]) [µM],IC50 (CCRF-CEM [2]) [µM],Kis [7] [µM],Kii [8] [µM],Kii [9] [µM],Kis [10] [µM],IC50 (CCRF-CEM [14]) [µM],IC50 (CCRF-CEM [15]) [µM],Compound,Inhibition (L1210 [3]) [%],Inhibition (GC3/MTK- [4]) [%],IC50 (GC3/MTK- [5]) [µM],Inhibition (CCRF-CEM [6]) [%],IC50 (GC3/MTK- [11]) [µM],Inhibition (GC3/MTK- [12]) [%],Inhibition (CCRF-CEM [13]) [%]
> 6.5,> 10.7,–,–,–,–,–,–,C#CCN(Cc1ccc2nc(C)nc(O)c2c1)c1ccccc1,35,24,> 10.7,29,–,–,–
> 5,> 5,1.4,16,3.4,3.4,–,–,C#CCN(Cc1ccc2nc(C)nc(O)c2c1)c1cccc(C)c1,30,34,–,20,> 5,–,–
> 14.7,> 14.7,1,17,2.2,2,–,–,Cc1nc(O)c2cc(CNc3ccc(S(=O)(=O)c4ccccc4)cc3)ccc2n1,40,–,> 14.7,–,–,10,33
> 75,–,0.0096,0.015,0.019,0.0059,> 77,–,C#CCN(Cc1ccc2nc(C)nc(O)c2c1)c1ccc(S(=O)(=O)NCC(=O)O)c(C(F)(F)F)c1,–,–,> 77,–,–,28,–
3.1,4.5,0.045,0.15,0.091,0.039,–,–,C#CCN(Cc1ccc2nc(C)nc(O)c2c1)c1ccc(S(=O)(=O)N2CCOCC2)cc1,–,–,5.2,–,–,–,–
> 2.4,–,0.41,2.7,0.68,0.86,> 2.4,–,C#CCN(Cc1ccc2nc(C)nc(O)c2c1)c1cccc(C#C)c1,5,–,–,–,–,–,15
3.4,> 4,0.13,1,0.49,0.18,–,–,CCN(Cc1ccc2nc(C)nc(O)c2c1)c1ccc(C(=O)C(F)(F)F)cc1,–,–,> 4,–,–,10,10
0.045,–,0.0085,–,0.0071,0.0048,–,0.029,C#CCN(Cc1ccc2nc(C)nc(O)c2c1)c1ccc(C(=O)NC(CCC(=O)O)C(=O)O)cc1 (stereo not given),–,–,0.048,–,–,–,–
4.7,> 4.8,0.056,0.17,0.098,0.068,–,–,C#CCN(Cc1ccc2nc(C)nc(O)c2c1)c1ccc([N+](=O)[O-])cc1,–,–,> 4.8,–,–,–,8
1.7,4.5,0.061,0.55,0.11,0.16,–,–,C#CCN(Cc1ccc2nc(C)nc(O)c2c1)c1ccc([S+]([O-])c2ccccc2)cc1 (stereo not given),–,–,3.9,–,–,–,–
> 5.6,> 5.6,1.3,0.36,2.3,0.18,–,–,C#CCN(Cc1ccc2nc(C)nc(S)c2c1)c1cccc(C(F)(F)F)c1,–,–,–,–,> 5.6,–,30
> 5,–,2.7,24,3.8,5,> 5,–,C#CCN(Cc1ccc2nc(C)nc(O)c2c1)c1cccc(CC)c1,25,20,–,–,> 5,–,26
2.8,3.4,> 1,> 1,> 1,> 1,–,–,Cc1nc(O)c2cc(CN(C)c3ccc(Cc4ccccc4)cc3)ccc2n1,–,–,–,–,> 5,–,–
0.86,1.44,–,–,–,–,–,–,C#CCN(Cc1ccc2nc(C)nc(O)c2c1)c1ccc(S(=O)(=O)c2ccccc2)cc1,–,–,1.76,–,–,–,–
7.7,> 7.7,0.11,0.47,0.16,0.094,–,–,C#CCN(Cc1ccc2nc(C)nc(O)c2c1)c1ccc(C(=O)c2ccccc2)cc1,–,–,6.2,–,–,–,40
> 5.3,–,0.16,1.4,0.44,0.33,> 5.3,–,C#CCN(Cc1ccc2nc(C)nc(O)c2c1)c1cccc(I)c1,–,–,> 5.3,–,–,35,10
20,> 26,0.064,0.41,0.084,0.1,–,–,C#CCN(Cc1ccc2nc(C)nc(O)c2c1)c1ccc(S(N)(=O)=O)cc1,–,–,> 26,–,–,–,–
1.57,–,–,–,–,–,–,–,C#CCN(Cc1ccc2[nH]c(N)nc(=O)c2c1)c1ccc(C(=O)NC(CCC(=O)O)C(=O)O)cc1 (stereo not given),–,–,2.13,–,–,–,–
> 5,–,0.076,0.33,0.17,0.15,–,> 5,C#CCN(Cc1ccc2nc(C)nc(O)c2c1)c1ccc(C#N)cc1,35,–,> 5,–,–,–,10
> 50,48,0.063,0.28,0.071,0.1,–,–,C#CCN(Cc1ccc2nc(C)nc(O)c2c1)c1ccc(S(=O)(=O)N2CCNCC2)cc1,47,–,–,–,> 50,47,–
0.66,2.7,0.034,0.24,0.13,0.077,–,–,CCN(Cc1ccc2nc(C)nc(O)c2c1)c1ccc(S(=O)(=O)c2ccccc2)cc1,–,–,2.6,–,–,–,–
1.8,> 5.7,0.65,3.3,0.84,0.92,–,–,C#CCN(Cc1ccc2nc(C)nc(O)c2c1)c1cccc(Br)c1,–,–,5.3,–,–,–,20
> 2.75,–,0.021,0.064,0.028,0.042,> 2.75,–,C#CCN(Cc1ccc2nc(C)nc(O)c2c1)c1ccc(S(=O)(=O)C(F)(F)F)cc1,45,–,–,–,> 2.75,–,–
> 49,–,1.7,8.3,3.6,2.4,> 49,–,C#CCN(Cc1ccc2nc(C)nc(O)c2c1)c1cccc(C(C)O)c1 (stereo not given),35,–,49,–,–,–,33

Compound,IC50 (L1210 [1]) [µM],IC50 (CCRF-CEM [2]) [µM],Kis [7] [µM],Kii [8] [µM],Kii [9] [µM],Kis [10] [µM],IC50 (CCRF-CEM [14]) [µM],IC50 (CCRF-CEM [15]) [µM],Inhibition (L1210 [3]) [%],Inhibition (GC3/MTK- [4]) [%],IC50 (GC3/MTK- [5]) [µM],Inhibition (CCRF-CEM [6]) [%],IC50 (GC3/MTK- [11]) [µM],Inhibition (GC3/MTK- [12]) [%],Inhibition (CCRF-CEM [13]) [%]
C#CCN(Cc1ccc2nc(C)nc(O)c2c1)c1ccc([N+](=O)[O-])c(C(F)(F)F)c1,5,10.5,0.074,0.073,0.15,0.038,–,–,–,–,–,–,–,–,–
C#CCN(Cc1ccc2nc(C)nc(O)c2c1)c1ccc(C#N)c(C(F)(F)F)c1,> 2.8,–,0.081,0.047,0.14,0.015,–,–,>15,–,–,–,–,–,–
